Screening results from PubChem BioAssay.
Sampled rows, rich in hits. Any-hit rate of the full collection: about 1.5%.
CHT inh – human CHT choline transport inhibition; Q9GZV3; CHT-expressing cells, membrane potential dye, choline response; hits give low values; B-score at 10 µM; actives 0.86% (n = 310,000); AID 488975;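 active = B-score over 3 SD under the library average, and starting fluorescence ratio not unusually high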;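 also: choline stimulus applied at its EC90 after an EC20 pre-addition; B-score computed on integrated fluorescence ratio after choline addition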
CHT PAM – allosterically activates the human high affinity choline transporter; CHT-expressing cells, membrane potential dye, choline EC20; hits give high values; LV-AA mutant CHT in HEK293 cells; actives 0.49% (n = 310,000); Q9GZV3; B-score at 10 µM;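 active = initial fluorescence not abnormally high and integrated response B-score, plate-corrected, over 3 SD above library mean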
VLA-4 inh – inhibition in a human VLA-4 binding assay; inhibition, % (about 7 µM as worked out from the volumes in the protocol); VLA-4 expressing cells, ligand binding flow cytometry; actives 0.2% (n = 330,000); AID 2557; in the data active = inhibition above about 50%
Target sequence (P13612 whole entry, looked up): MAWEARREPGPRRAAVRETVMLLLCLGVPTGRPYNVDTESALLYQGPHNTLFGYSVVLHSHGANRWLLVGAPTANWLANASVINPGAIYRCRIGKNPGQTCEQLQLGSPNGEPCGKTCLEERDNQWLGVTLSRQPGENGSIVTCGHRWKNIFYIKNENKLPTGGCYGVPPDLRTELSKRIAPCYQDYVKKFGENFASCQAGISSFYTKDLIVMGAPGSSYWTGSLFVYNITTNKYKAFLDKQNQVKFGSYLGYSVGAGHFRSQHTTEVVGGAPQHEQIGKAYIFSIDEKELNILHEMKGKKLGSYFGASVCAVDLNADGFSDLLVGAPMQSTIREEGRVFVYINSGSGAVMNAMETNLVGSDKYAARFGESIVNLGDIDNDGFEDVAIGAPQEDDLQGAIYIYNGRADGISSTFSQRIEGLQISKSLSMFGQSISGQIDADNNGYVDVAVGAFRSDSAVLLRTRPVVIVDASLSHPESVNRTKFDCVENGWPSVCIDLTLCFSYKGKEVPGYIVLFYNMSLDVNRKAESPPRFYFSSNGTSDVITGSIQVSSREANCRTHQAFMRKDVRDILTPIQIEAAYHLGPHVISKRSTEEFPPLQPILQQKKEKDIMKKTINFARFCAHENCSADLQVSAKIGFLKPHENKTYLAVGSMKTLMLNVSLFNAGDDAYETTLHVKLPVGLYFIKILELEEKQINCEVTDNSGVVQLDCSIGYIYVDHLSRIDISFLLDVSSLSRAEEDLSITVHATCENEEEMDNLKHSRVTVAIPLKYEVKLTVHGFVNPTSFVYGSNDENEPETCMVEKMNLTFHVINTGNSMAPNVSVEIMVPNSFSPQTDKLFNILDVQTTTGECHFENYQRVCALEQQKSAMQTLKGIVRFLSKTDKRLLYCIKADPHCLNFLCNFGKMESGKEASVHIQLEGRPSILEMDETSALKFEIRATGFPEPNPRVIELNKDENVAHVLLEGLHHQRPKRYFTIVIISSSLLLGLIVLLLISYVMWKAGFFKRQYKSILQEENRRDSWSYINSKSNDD
T cell HTS – T cell immune modulators affecting CD8 T cell-vesicle binding; 2C CD8+ T cell-vesicle binding, flow cytometry; hits give low values; response (vesicle binding), % at 7 µM; actives 0.068% (n = 330,000);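 active = response, share of CD8 T cells binding vesicles, and their 90th percentile fluorescence all below set limits, cut at about 80% in these data, passing the limit was not always enough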;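 also: values below 100% mean blocked vesicle binding to the CD8+ T cells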
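Benchmarks: naked versus QL9-loaded vesicles / Assay system: purified 2C TCR transgenic mouse naive CD8+ T cells / Technique: high-throughput flow cytometry with anti-B7-1 and anti-CD8 staining / Timing: Cell–vesicle co-incubation 1.5 h at 37 °C, staining 20 min on ice / Read-out: percent CD8+ FL2 mean versus row control / Probe or stimulus: QL9-loaded Drosophila micro-vesicles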
CHT activ conf – confirmation of human choline transporter (CHT) activators. shares compounds with CHT PAM. CHT-expressing cells, membrane potential dye fluorescence (FDSS); % of choline EC20–EC90 response window; HEK293 expressing CHT LV-AA mutant; choline added at its EC20. activation, % at 10 µM. actives 91% (n = 2,500). AID 504833;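 active = primary screen active, with duplicate mean activation above negative control mean plus 3 SD, cut at about 11% in these data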
HEK293 MP dye – CHT activator counter-screen hit in parental HEK293 cells; shares compounds with CHT PAM; membrane potential dye fluorescence (FDSS); measured after EC20 choline addition; ratio readout change at 10 µM, hits read low; actives 62% (n = 2,500);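 active = duplicate-averaged ratio beyond 3 SD from buffer wells, up or down, though filed actives are nearly all decreases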
An asterisk follows results filed as active.

How did COc1cc2c(cc1OC)C(c1cccc([N+](=O)[O-])c1)N(C(=O)c1ccc(F)cc1)CC2 (centres undefined) do in these assays?
CHT inh: inactive; CHT PAM: 7.1*; VLA-4 inh: 11; T cell HTS: 262; CHT activ conf: 46*; HEK293 MP dye: inactive

How did CC(=O)NC(Cc1ccc(F)cc1)C(=O)NC1CCN(C(=O)NCc2ccccc2)CC1 (centres undefined) do in these assays?
CHT inh: inactive; CHT PAM: inactive; VLA-4 inh: 0; T cell HTS: 987

How did O=C(NC1CCCC1)C(c1ccsc1)N(Cc1ccco1)C(=O)Cc1cccs1 (centres undefined) do in these assays?
CHT inh: inactive; CHT PAM: 7.4*; VLA-4 inh: 12; T cell HTS: 336; CHT activ conf: 33*; HEK293 MP dye: inactive

Results for Cc1cc(OCC(=O)NC2CC(C)(C)NC(C)(C)C2)c2c(C)cc(=O)oc2c1 ?
CHT inh: inactive; CHT PAM: inactive; VLA-4 inh: 25; T cell HTS: 358; CHT activ conf: 66*; HEK293 MP dye: -45*

How did CN(Cc1cccc(F)c1)C(=O)c1ccccc1Sc1ccccc1C#N do in these assays?
CHT inh: inactive; CHT PAM: 7.2*; VLA-4 inh: -12; T cell HTS: 413; CHT activ conf: 31*; HEK293 MP dye: inactive

Results for CCOc1ccc2[nH]c(C)c(CN(C)C)c(=O)c2c1 ?
CHT inh: inactive; CHT PAM: inactive; VLA-4 inh: 6; T cell HTS: 426; CHT activ conf: 53*; HEK293 MP dye: -25*

How did CCN(CC(=O)Nc1ccc(OC)cc1)C(=O)Cc1ccsc1 do in these assays?
VLA-4 inh: -4; T cell HTS: 366

How did COc1ccc(OC)c(NC(=O)CSc2nc3ccccc3c(=O)n2CC2CCCO2)c1 (centres undefined) do in these assays?
CHT inh: inactive; CHT PAM: inactive; VLA-4 inh: -3; T cell HTS: 217

How did COc1ccccc1CN(C(=O)Cc1cccs1)C(C(=O)NC1CCCC1)c1ccncc1 (centres undefined) do in these assays?
CHT inh: inactive; CHT PAM: inactive; VLA-4 inh: 1; T cell HTS: 382; CHT activ conf: 0; HEK293 MP dye: inactive

How did C[n+]1ccccc1/C=C/c1ccc(F)c(F)c1 do in these assays?
CHT inh: inactive; CHT PAM: 8.3*; VLA-4 inh: 10; T cell HTS: 302; CHT activ conf: 58*; HEK293 MP dye: -65*

What do the screens show for `O=C(Cn1ccc(NC(=O)OCc2ccccc2)nc1=O)NCCCn1ccnc1`?
VLA-4 inh: 12; T cell HTS: 67

How did COC(=O)C1=C(C(=O)OC)[C@@H]2N(C)c3ccc(OC)cc3[C@@]23C[C@@H](C(=O)OC)N(C(=O)COCc2ccccc2)C3=N1 do in these assays?
CHT inh: inactive; CHT PAM: inactive; VLA-4 inh: 9; T cell HTS: 399

What do the screens show for `CCOC(=O)N1CCC(N2Cc3cccc(C(=O)NCC4CCN(CC(C)C)C4)c3C2=O)CC1` (centres undefined)?
CHT inh: inactive; CHT PAM: 6.3*; VLA-4 inh: -4; T cell HTS: 437; CHT activ conf: 53*; HEK293 MP dye: -34*

What do the screens show for `COc1ccc(S(=O)(=O)N2CCOCC2)cc1C(=O)NC1CCCCCC1`?
VLA-4 inh: 35; T cell HTS: 371

Results for CCc1nn(C(C)C(=O)NCc2cccc(Cl)c2)c(=O)c2cc3occc3n12 (centres undefined) ?
CHT inh: inactive; CHT PAM: inactive; VLA-4 inh: 0; T cell HTS: 361

How did C[C@]12C=CC(=O)C=C1CC[C@@H]1[C@@H]2[C@@H](O)C[C@@]2(C)[C@H]1CC[C@]2(O)C(=O)COC(=O)CCC(=O)O do in these assays?
CHT inh: inactive; CHT PAM: inactive; VLA-4 inh: 15

How did CCCCOc1ccc2ccccc2c1C=O do in these assays?
CHT inh: inactive; CHT PAM: inactive; VLA-4 inh: 4; T cell HTS: 213

How did Oc1ccc(N2CCN(c3ccnc4cc(Cl)ccc34)CC2)cc1 do in these assays?
CHT inh: inactive; CHT PAM: inactive; VLA-4 inh: -2; T cell HTS: 650

Results for O=S(=O)(c1ccc(C2=CSC3=NCCN23)cc1)N1CCOCC1 ?
CHT inh: inactive; CHT PAM: 6.3*; VLA-4 inh: 15; T cell HTS: 259; CHT activ conf: 36*; HEK293 MP dye: -40*

Results for Cc1c(CCOC(=O)CC23CC4CC(CC(C4)C2)C3)sc[n+]1CC(=O)c1ccccc1 ?
CHT inh: inactive; CHT PAM: inactive; VLA-4 inh: 18; T cell HTS: 245; CHT activ conf: 45*; HEK293 MP dye: inactive

How did O=C(CN(C(=O)CNC(=O)c1ccco1)c1ccc(Cl)c(Cl)c1)NC1CCCCC1 do in these assays?
CHT inh: inactive; CHT PAM: 6.9*; VLA-4 inh: 12; T cell HTS: 352; CHT activ conf: 39*; HEK293 MP dye: inactive

What do the screens show for `CCOc1cc(Cl)c(S(=O)(=O)NCc2cccnc2)cc1Cl`?
CHT inh: inactive; CHT PAM: inactive; VLA-4 inh: 12; T cell HTS: 165

What do the screens show for `NCCNC(=O)Cc1cccc(NC(=O)Cc2ccc(Nc3ncnc4c3ncn4[C@@H]3O[C@H](CO)[C@@H](O)[C@H]3O)cc2)c1`?
CHT inh: inactive; CHT PAM: inactive; VLA-4 inh: 5; T cell HTS: 229

How did CC(CNC(=O)c1ccc(-c2ccccc2)cc1)CN(C)C (centres undefined) do in these assays?
CHT inh: inactive; CHT PAM: inactive; VLA-4 inh: 9; T cell HTS: 166

What do the screens show for `CN(C)S(=O)(=O)N1CCN(CC(=O)Nc2ccc(F)cc2)CC1`?
CHT inh: inactive; CHT PAM: inactive; VLA-4 inh: 7; T cell HTS: 263

How did CN1CCN(CCCN2c3ccccc3Sc3ccc(S(=O)(=O)N(C)C)cc32)CC1 do in these assays?
CHT inh: inactive; CHT PAM: inactive; VLA-4 inh: 16; T cell HTS: 611; CHT activ conf: 16*; HEK293 MP dye: -30*

What do the screens show for `Cc1cnc(C(=O)Nc2cccc3ncccc23)cn1`?
CHT inh: inactive; CHT PAM: 8*; VLA-4 inh: 1; T cell HTS: 312; CHT activ conf: 43*; HEK293 MP dye: -47*

What do the screens show for `CSc1ccccc1C(=O)N(C)C(c1ccccc1)c1ccccc1`?
CHT inh: inactive; CHT PAM: inactive; VLA-4 inh: 5; T cell HTS: 185; CHT activ conf: 45*; HEK293 MP dye: inactive

How did CCN1CCN(c2nc(-c3ccccn3)nc3ccccc23)CC1 do in these assays?
CHT inh: inactive; CHT PAM: inactive; VLA-4 inh: 0; T cell HTS: 535; CHT activ conf: 57*; HEK293 MP dye: -92*

How did O=C(COC(=O)[C@@H]1CC(O)CN1S(=O)(=O)c1ccc2c(c1)OCCO2)Nc1cc(F)ccc1F (some centres undefined) do in these assays?
VLA-4 inh: -12; T cell HTS: 162
